# MrgX1 agonist = agonists of human MrgX1 receptor, primary screen, HEK293 cells, Fluo-4 calcium flux | Fluo-4 calcium fluorescence, agonist mode; stronger effect = higher value | AID 588627, 2011 | 310,000 tested, 0.44% active | Mas-related G-protein coupled receptor member X1 (Homo sapiens), Q96LB2 | B-score at 10 µM;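 active = calcium response B-score plate-corrected fluorescence ratio at least 3 library SD, with starting fluorescence B-score inside 5 SD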
# Target sequence (Q96LB2 whole entry, looked up): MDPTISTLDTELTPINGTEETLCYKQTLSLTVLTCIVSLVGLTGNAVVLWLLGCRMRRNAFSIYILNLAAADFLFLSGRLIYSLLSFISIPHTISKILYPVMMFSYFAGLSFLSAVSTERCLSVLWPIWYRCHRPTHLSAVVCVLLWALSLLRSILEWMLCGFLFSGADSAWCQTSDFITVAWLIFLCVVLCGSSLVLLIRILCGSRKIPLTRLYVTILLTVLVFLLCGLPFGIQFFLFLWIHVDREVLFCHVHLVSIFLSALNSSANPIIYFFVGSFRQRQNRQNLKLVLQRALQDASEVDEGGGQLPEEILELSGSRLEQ
#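 Test system: HEK293 cells stably expressing human MrgX1 receptor; Input: fifteen thousand cells per well; Dosing: compound delivered in addition one of three; Schedule: overnight seeding, then 1 h dark dye loading; Technique: Fluo-4 NW calcium fluorescence; Measure: B-scored fluorescence response ratio; Controls: positive and negative controls per plate.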
# MrgX1 allo act = positive allosteric modulators of MrgX1, primary screen, HEK293 cells, Fluo-4 calcium flux | 310,000 tested, 0.63% active | FDSS; stronger effect = higher value | Mas-related G-protein coupled receptor member X1 (Homo sapiens), Q96LB2 | B-score at 10 µM;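 active = plate-corrected calcium response at least 3 library SD above typical, normal starting fluorescence, not activating the receptor alone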;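 also: compound read alongside a low EC10 to EC30 dose of BAM8-22 agonist; peak minus trough fluorescence over baseline measured at the second addition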
# RGS4 act = RGS4 potentiators or activators, primary screen, cell-based, HEK293 M3R inducible RGS4, calcium flux; B-score at 10 µM; AID 463111, 2010; 310,000 tested, 0.92% active; carbachol calcium flux Fluo4; stronger effect = lower value;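 active = B-score of the integrated calcium signal more than 4 SD below the library mean, with starting fluorescence not abnormally high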;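 also: negative B-score means reduced calcium response which marks RGS4 activation or potentiation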
#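 Assay system: Inducible-RGS4 HEK293 cells carrying M3 receptor | Schedule: Compound preincubation 20 min at room temperature before agonist | Signal: Kinetic calcium fluorescence imaging with Fluo4-AM dye, 2 µM | Read-out basis: B score from integrated fluorescence ratio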
# MrgX1 antag = antagonists of human MrgX1 receptor, primary screen, HEK293 cells, Fluo-4 calcium flux. BAM8-22 antagonism; stronger effect = lower value. B-score at 10 µM. 310,000 tested, 1.3% active;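 active = calcium-response B-score plate-corrected more than 3 library SD below zero, starting fluorescence within 5 deviations, no agonist response on first addition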;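 also: peak minus trough fluorescence over baseline after final BAM8-22 challenge near maximal dose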
# RGS4 block = RGS4 inhibitors, primary screen, cell-based, HEK293 M3R inducible RGS4, calcium flux; 310,000 tested, 0.45% active; Fluo-4 calcium flux; stronger effect = higher value; triggered by carbachol at its EC20; Regulator of G-protein signaling 4 (Homo sapiens), P49798; B-score at 10 µM; AID 463165, 2010;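 active = B-score, a plate-corrected calcium signal, over three deviations above library mean, with baseline fluorescence within five deviations of library mean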;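 also: RGS4 expression induced by doxycycline in cells with stable M3 receptor; B-score is computed from the integrated fluorescence ratio over baseline after carbachol; higher B-score means a larger calcium signal and so more RGS4 inhibition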
# Target sequence (P49798 whole entry, looked up): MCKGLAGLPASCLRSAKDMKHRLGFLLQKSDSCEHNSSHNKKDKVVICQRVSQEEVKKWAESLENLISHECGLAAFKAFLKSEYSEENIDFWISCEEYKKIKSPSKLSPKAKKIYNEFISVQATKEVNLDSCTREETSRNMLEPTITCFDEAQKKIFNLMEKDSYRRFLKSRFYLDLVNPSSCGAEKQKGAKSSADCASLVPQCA
# Active calls of the source: *; i = inactive; . = no result shown. An excerpt weighted towards active compounds, which were near 3.5% of everything screened.
SMILES,MrgX1 agonist,MrgX1 allo act,RGS4 act,MrgX1 antag,RGS4 block
C/C(=N\NC(=O)c1ccccc1F)c1cccc(NC(=O)c2ccc(C)cc2)c1,i,i,i,i,i
CC(=O)Nc1ccc(S(=O)(=O)NNC(=O)c2sc(=S)n(C)c2C)cc1,i,i,i,-4.62*,i
Cc1cc2ncn(C(=O)c3c(-c4c(Cl)cccc4Cl)noc3C)c2cc1C,i,i,-7.19*,i,i
COc1ccc(C(=O)NC(=S)NNC(=O)c2cnccn2)cc1OC,i,i,i,i,i
NC(=O)C(=O)NN=C1C2CC3CC(C2)CC1C3,i,i,i,i,i
CCN(CC)CCCNC(=O)c1ccc(N2CCCCC2)c(NS(=O)(=O)c2ccc(C)cc2)c1,26.6*,i,i,i,i
CCN1CCCC1CNC(=O)c1ccc(Sc2ccccc2Cl)c([N+](=O)[O-])c1 (configuration not stated),i,i,-7.14*,i,i
O=C(NNC(=S)NC(=O)c1cccc([N+](=O)[O-])c1)c1ccc(Br)cc1,92.9*,i,-8.28*,i,i
COC(=O)C(=Cc1ccccc1[N+](=O)[O-])C(=O)OC,50*,i,i,i,i
CCCC1=NN2C(=N)/C(=C\c3ccc(SCc4ccco4)o3)C(=O)N=C2S1,31.5*,i,i,i,i
CC1(C)CC2CC(C)(CN2/C=N/c2sc3c(c2C#N)CC(C)(C)NC3(C)C)C1 (configuration not stated),i,i,i,-4.53*,i
CC[C@H](C)/C=C/C1=CC2=C(Cl)C(=O)[C@@]3(C)OC(=O)C(C(=O)[C@H](C)[C@@H](C)O)=C3C2=CO1,i,10.4*,i,i,i
Cc1nnc2sc(SCc3ccc(Cl)cc3)nn2c1=O,i,i,i,-6.62*,i
CCOC(=O)c1[nH]c2ccc(F)cc2c1NC(=O)CCN1CCOCC1,i,i,i,i,i
CCOC(=O)c1ccc(Nc2nc(-c3cccnc3)nc3ccccc23)cc1,i,i,-7.09*,i,i
Cn1cc(S(=O)(=O)CC(=O)Nc2ccc3c(c2)OCCO3)c2ccccc21,i,i,i,i,i
CCCCn1c(N)c(N(CCC(C)C)C(=O)c2ccc3c(c2)OCO3)c(=O)[nH]c1=O,i,i,i,-5.74*,i
CCSc1nc2c(c(=O)[nH]1)C(c1ccncc1)C(C(=O)OC(C)C)=C(C)N2 (configuration not stated),i,i,i,i,i
O=C(On1c(-c2ccccc2)nc2ccccc2c1=O)c1ccco1,i,i,-8.11*,i,i
Cc1ccc(S(=O)(=O)Nc2c(C)nn(C)c2C)c(C)c1,i,i,i,i,i
Cn1c(=O)nc2n(Cc3ccccc3)c3cccc(Cl)c3cc-2c1=O,i,i,-9.36*,i,i
CC(=O)Oc1cc(O)c2c(=O)c(OC(C)=O)c(-c3ccc(OC(C)=O)c(OC(C)=O)c3)oc2c1,i,7.97*,i,i,i
Cc1ccc(N=C2SC(C(=O)Nc3ccc(OC(F)(F)F)cc3)C(N)=C2C(=O)Nc2c(C)cc(C)cc2C)cc1 (configuration not stated),i,10.4*,.,i,.
CC(=O)OC(C[N+]1(C)CCCCCC1)c1ccccc1 (configuration not stated),i,i,-7.01*,i,i
COc1ccc(CCNc2oc(COc3ccc(Br)cc3)nc2C#N)cc1OC,i,i,-7.52*,i,i
SMILES,MrgX1 agonist,MrgX1 allo act,RGS4 act,MrgX1 antag,RGS4 block
COc1ccc(C(CCN(Cc2ccc(OC)c(OC)c2)C(C)=O)c2ccccc2)cc1 (configuration not stated),i,i,i,i,i
COc1ccc(/C=N/Nc2ncnc3sc(C)c(C)c23)cc1,i,12*,i,i,i
Cc1nc2ccccc2c(=O)n1CCN1CCOCC1,i,i,-7.37*,i,i
C[C@H](O)C(=O)C1=Nc2c(nc(N)[nH]c2=O)NC1,i,i,.,i,.
COc1ccc(CNC(=O)CSc2nc3ccc(N)cc3s2)cc1,i,i,i,i,i
Cc1ccc2nc(N3C(=O)C(O)=C(C(=O)c4cc5ccccc5o4)C3c3cccs3)sc2c1 (configuration not stated),i,i,i,-5.65*,i
O=C(CNS(=O)(=O)c1cccc(Br)c1)NCC1CCCCC1,i,i,i,i,i
COc1cc(N2N=C(c3ccccc3)CC2c2ccccc2)c(C=O)cc1C=O (configuration not stated),i,i,i,i,i
O=C1c2ccccc2CC1(Cc1ccccc1)Cc1ccccc1,i,i,-7.07*,i,i
COc1ccccc1NC(=O)c1ccc(CSc2ncccn2)cc1,i,i,i,i,i
Nc1c(C(=O)Nc2ccc(F)cc2)sc2nc(-c3ccco3)ccc12,i,i,i,-4.92*,i
Oc1c(Cl)cc(Cl)cc1CNn1cnnc1,i,i,i,i,i
COc1ccc(N2C(=O)CSC2c2ccc3c(c2)OCO3)cc1 (configuration not stated),i,i,-6.96*,i,i
Cn1c(C(=O)Nc2ccc3c(c2)OCCO3)cc2c(=O)n(C)c3ccccc3c21,i,i,-7.18*,i,i
CC1CCN(CCCCOc2cccc(Br)c2)CC1,i,i,-7.02*,i,i
CN(C)/C=C1/N=C(c2ccccc2)OC1=O,i,i,i,i,i
COCCSc1ccccc1C(=O)Nc1cc([N+](=O)[O-])ccc1OC,i,i,i,i,i
CCc1ccc2[nH]c(O)c(N=NC3=NC(=O)CS3)c2c1,i,i,i,i,i
Cc1onc(-c2c(Cl)cccc2Cl)c1C(=O)N1CCc2ccccc21,i,i,-7.56*,i,i
CCN(C(=O)COc1cccc2cccnc12)C1CCS(=O)(=O)C1 (configuration not stated),i,i,i,i,i
Cc1ccc2nc(NC(=O)c3cccs3)sc2c1,i,i,.,i,.
CCCOc1ccc(C(=O)NNC(=S)NC(=O)c2cc(-c3ccccc3)nc3ccccc23)cc1,i,i,-9.33*,-4.71*,i

# Screening results from PubChem.
